PostGolgi ctrl – growth inhibition of yeast control strain, primary screen, counter-screen for post-Golgi transport modulator project | efflux-deficient yeast background strain, growth absorbance A615, 16 h | inhibition, % at 10 µM | actives 5% (n = 98,000) | AID 738, 2007
tolC growth inh – growth inhibitors of E. coli tolC mutant, primary screen, strain BW25113 ΔtolC::kan, 384-well. OD615. growth inhibition, % at 10 µM (by protocol). actives 2.2% (n = 65,000). AID 573, 2007;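 active = growth inhibition at or above a cutoff equal to the mean over every tested compound plus 3 SD, cut at about 60% in these data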;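 also: growth measured after 20 h incubation at 37 °C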
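Test system: tolC-deleted E. coli BW25113; medium: LB with kanamycin 50 µg/mL; compound: single-point testing at 10 µM; incubation: 20 h compound exposure of bacteria at 37 °C; signal: OD at 615 nm; evaluation: growth inhibition in percent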
Ecoli WT expand – growth inhibitors of wild-type E. coli, primary screen, strain BW25113, expanded library, OD600 | AID 710, 2007 | OD600 absorbance | actives 0.15% (n = 98,000) | growth inhibition, % at 100 µM;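 active = growth inhibition above about 50% at one test dose, limit read from the data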;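 also: growth measured after 20 h incubation at 37 °C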
PLAP act – PLAP enzyme activators, biochemical, luminescence, HTS. purified PLAP enzyme, luminescent substrate read-out; hits give high values. Alkaline phosphatase, placental type (Homo sapiens), P05187. AID 696, 2007. activation fold at 20 µM. actives 1.2% (n = 96,000); in the data active = activation fold above about 2
Target sequence (P05187 whole entry, looked up): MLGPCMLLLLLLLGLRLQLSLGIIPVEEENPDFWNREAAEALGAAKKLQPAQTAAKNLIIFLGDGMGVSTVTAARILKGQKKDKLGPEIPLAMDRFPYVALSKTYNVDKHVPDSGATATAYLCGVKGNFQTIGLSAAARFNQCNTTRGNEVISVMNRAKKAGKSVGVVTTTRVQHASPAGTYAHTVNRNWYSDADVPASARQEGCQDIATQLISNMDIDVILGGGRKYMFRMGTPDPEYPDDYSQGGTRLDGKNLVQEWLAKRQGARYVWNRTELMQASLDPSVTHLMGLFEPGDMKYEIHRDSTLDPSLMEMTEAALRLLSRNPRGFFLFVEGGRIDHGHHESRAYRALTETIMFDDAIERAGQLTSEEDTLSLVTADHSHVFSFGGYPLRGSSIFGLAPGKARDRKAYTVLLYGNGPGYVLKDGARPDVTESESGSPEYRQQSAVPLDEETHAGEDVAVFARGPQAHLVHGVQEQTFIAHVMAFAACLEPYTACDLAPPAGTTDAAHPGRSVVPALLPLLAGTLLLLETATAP
PostGolgi yeast – phenotypic screen on post-Golgi transport, primary screen | inhibition, % at 10 µM | AID 739, 2007 | actives 0.9% (n = 98,000) | post-Golgi transport phenotypic cell assay;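 also: yeast cells grown in 1536-well plates; yeast grown about 18 h at 30C before absorbance read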
* marks the source's active call; other numbers are inactive results; . = no result given. Compounds with a hit are over-represented: about 7.2% of the library has one in this group of screens. Rule as the data show it, unless noted: active = inhibition above about 30%; inactive = the rest.

SMILES	PostGolgi ctrl	tolC growth inh	Ecoli WT expand	PLAP act	PostGolgi yeast
Cc1nc(SCC(=O)c2ccccc2)n[nH]1	2.6	5.2	3.0	2.2*	-5.4
COc1ccc(/C=N/NC(=O)c2ccoc2C)cc1COc1c(C)cccc1C	53.7*	.	-13.0	0.9	3.5
CCN(Cc1cc2ccc(C)cc2[nH]c1=O)C(=O)c1ccncc1	44.1*	2.8	-3.0	1.3	-11.6
CCn1c(SCC(=O)Nc2nc(-c3ccc(C)cc3)cs2)nnc1-c1ccccc1O	75.9*	84.4*	-8.0	1.6	69.3*
Cc1cc(C(=O)N/N=C/c2cc(Br)ccc2OC(=O)c2ccccc2)n[nH]1	-4.6	.	-6.0	1.1	-1.1
Cc1cccc(NC(=S)NNC(=O)c2ccc(Br)o2)c1	5.1	.	-1.0	1.6	3.8
O=C(Nc1ccc(F)cc1)N(CCCN1CCOCC1)Cc1cc2cc3c(cc2[nH]c1=O)OCO3	2.0	-5.9	-7.0	.	8.2
CCCCCC(/C=N/Nc1ccc(S(=O)(=O)N2CCOCC2)cc1[N+](=O)[O-])=C\c1ccccc1	3.4	.	-17.0	0.6	-6.1
Cn1c2ccc(Cl)cc2c2nc3ccccc3nc21	6.1	33.8	-8.0	0.9	38.1*
Cc1cc(/C=C(/C#N)c2nc3ccccc3[nH]2)c(C)n1-c1cccc([N+](=O)[O-])c1	9.8	.	-19.0	1.5	34.4*
CC(c1nnnn1C(C)(C)C)N(Cc1cccnc1)Cc1ccccc1Cl (centres undefined)	32.0*	.	9.0	1.6	16.8
COc1ccc(C(=O)OCn2nnc3ccccc3c2=O)cc1OC	3.9	-2.1	-4.0	1	13.6
NC(=O)c1cnccn1	.	-9.2	.	.	.
O=[N+]([O-])c1cc(C(F)(F)F)ccc1NCCNC(=S)Nc1ccc(Cl)cc1	91.2*	.	3.0	0.7	82.1*
CCOC(=O)CN1CC23C=CC(O2)C(C(=O)Nc2ccc(OC)cc2OC)C3C1=O (centres undefined)	17.0	-3.9	2.0	1.2	-0.7
N=c1c(C(=O)NCc2ccco2)cc2c(=O)n3ccccc3nc2n1Cc1ccc(Cl)cc1	34.5*	47.5	-9.0	1.4	11.5
COCC(C)n1c(C)cc(C(=O)COC(=O)c2nc3nc(C)cc(C)n3n2)c1C (centres undefined)	33.0*	-23.6	0.0	1.5	8.1
COC(=O)c1cc(Nc2ncnc3c2cnn3-c2ccccc2)cc(C(=O)OC)c1	.	0.0	.	.	.
CCC(=O)c1ccc(O)c(CC=C(C)C)c1	31.4*	.	17.0	1.2	6.7
Cc1onc(-c2ccccc2)c1C(=O)Nc1cccc(OC(C)C)c1	32.7*	40.2	-1.0	0.8	1.4
Cc1ccc(C2CC(=O)Nc3cc4c(cc32)OCO4)o1 (centres undefined)	21.1	.	4.0	0.8	3.7
NC(=O)c1ccc(C(F)(F)F)n(Cc2ccccc2Cl)c1=O	44.4*	.	-8.0	0.8	1.8
COc1ccc(C(=O)NNC(=S)NC(=O)c2ccco2)cc1	13.1	.	80.0*	1.2	11.6
Cc1cc(-c2nnc3n2N=C(C(C)(C)C)CS3)n[nH]1	34.0*	7.2	8.0	1.2	-0.9
CCc1ccccc1NC(=O)c1ccoc1C	36.6*	-4.0	-3.0	1.2	13.6
SMILES	PostGolgi ctrl	tolC growth inh	Ecoli WT expand	PLAP act	PostGolgi yeast
O=C(c1cccs1)N(Cc1ccccn1)Cc1ccco1	7.9	-17.4	-2.0	1	-4.1
Cc1ccc(S(=O)(=O)N2CCN(S(=O)(=O)c3ccccc3)C2)cc1	17.5	.	-5.0	0.8	-7.9
CCOc1cc(/C=N/N=C(\N)c2nonc2N)cc(Br)c1OCc1cccc2ccccc12	-2.2	.	-10.0	0.8	16.6
Cc1cc(C)cc(Oc2ncnc3c2ncn3Cc2c(Cl)cccc2Cl)c1	34.1*	.	-2.0	1.2	-1.0
CC1Cc2ccccc2N1C(=O)Cn1c(=O)oc2cc(S(=O)(=O)NC3CCCC3)ccc21 (centres undefined)	23.9	73.8*	-13.0	1.6	7.8
Cc1ccc(S(=O)(=O)Nc2nc3ccccc3nc2N2CCN(c3ccccc3F)CC2)cc1	6.1	.	-20.0	1.6	-4.4
O=C(CSc1nc2ccccc2c(=O)n1-c1ccccc1)NCc1ccco1	7.7	17.2	-2.0	0.7	1.5
CCCCCOP(=O)(OCCCCC)C1(NS(=O)(=O)c2ccccc2)C=CC(=O)c2ccccc21 (centres undefined)	17.7	.	-6.0	1.1	-0.2
COc1cccc(-c2nn(C)c3sc(C(=O)Nc4ccc5c(c4)OCCO5)cc23)c1	36.8*	12.0	-14.0	1.1	-1.9
O=C(Nc1nc2ccccc2s1)c1ccc(Cl)s1	12.9	-14.1	-19.0	0.9	-14.5
CC(=O)N1CCN(Cc2nc3cc(NC(=O)c4ccccc4)ccc3n2C)CC1	5.2	.	3.0	1.1	-10.0
O=C(Cn1c(C(=O)NCc2ccco2)cc2sccc21)c1ccccc1	44.0*	64.7*	-20.0	1	-3.8
O=c1[nH]c(NCCO)nc2c1C1(CCCCC1)Cc1ccccc1-2	30.6*	18.6	5.0	0.8	-1.7
O=C(Nc1cccc(Cl)c1)N(CCCN1CCOCC1)Cc1ccccc1F	4.2	68.2*	40.0	1.5	-0.2
Cc1ccc(N2CCN(C(=O)c3ccccc3F)CC2)c(C)c1	41.9*	33.5	8.0	1.4	-0.7
Cc1ccc(O)c(Sc2cc(C)ccc2O)c1	18.4	39.7	45.0	2.5*	1.2
Cc1ccc(C)c(S(=O)(=O)NC(CCC(N)=O)C(=O)O)c1 (centres undefined)	.	-5.3	.	0.8	.
COc1ccc(OC)c2[nH]c(=O)c(CCNC(=O)CC(C)C)cc12	18.4	-0.8	3.0	1	6.7
Cc1nc(N2N=C3/C(=C/c4ccc(F)cc4)CCCC3C2c2ccc(F)cc2)sc1C(=O)N(C)C (centres undefined)	15.4	.	-6.0	2*	-1.6
Cc1nnc(SCC(=O)N2c3ccccc3Sc3ccccc32)n1N	5.2	-8.4	-2.0	0.9	-4.1
Cc1c(CN(C)C(=O)c2sc3cc(Cl)ccc3c2Cl)cnn1C	22.4	.	9.0	1.3	1.9
CCCCNC(=O)Nc1ccccn1	33.1*	.	0.0	1.1	3.6
COc1ccccc1NC(=O)c1[nH]c(C)c(C(C)=O)c1C	21.4	-8.0	-3.0	0.8	-14.5
Cn1c(=O)c2c(n(Cc3ccccc3)c1=O)NC(=O)C2CC(=O)NCc1cccc(Cl)c1 (centres undefined)	-3.9	.	7.0	1.1	4.0
Cc1nc2c(C(=O)NCc3ccco3)cnn2c(C)c1Cc1ccc(F)cc1Cl	18.4	13.7	-1.0	1.1	3.3
OC(COc1ccc2cc(Br)ccc2c1)CN1CCN(c2ccccn2)CC1 (centres undefined)	37.2*	10.4	-7.0	1.5	0.0
